Assay results: ChEMBL document CHEMBL5678798 (Clin Cancer Res, 2009)

Key:
NCI-H929 = test: Antiproliferative activity against human NCI-H929 cells assessed as reduction in cell viability after 72 hrs by CellTiter-Glo assay; type: functional, cell-based; details: NCI-H929, 72 h
Summary of the method: (§1)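 Cells seeded in 96-well plates, left overnight at 37°C, then exposed to a range of test concentrations for 72 h. Viability read by CellTiter-Glo luminescence; IC50 from four-parameter curve fit. Lines kept at 37°C, 5% CO2, in recommended growth medium.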

MOLP-8 = test: Antiproliferative activity against human MOLP8 cells assessed as reduction in cell viability after 72 hrs by CellTiter-Glo assay; type: functional, cell-based; details: MOLP-8, 72 h; summary of the method: as §1
KMS-12-BM = test: Antiproliferative activity against human KMS-12-BM cells assessed as reduction in cell viability after 72 hrs by CellTiter-Glo assay; type: functional, cell-based; summary of the method: as §1
[1] = Cytotoxicity against HFF cells assessed as reduction in cell viability after 72 hrs by CellTiter-Glo assay; type: toxicity, cell-based; details: human; summary of the method: as §1
[2] = Toxicity in nu/nu CD-1 mouse implanted with mouse NIH-3T3/LISN cells assessed as reduction in body weight at 30 mg/kg, po administered twice daily for 5 to 21 days relative to control; type: organism-based; set-up: scale not given: the % may be the effect or the level left; details: in vivo, time 5-21 day
[3] = In vivo inhibition of IGF1R in mouse NIH-3T3/LISN cells implanted in IGF1-stimulated nu/nu CD-1 mouse assessed as reduction in IGF1R phosphorylation at 3 mg/kg, po pretreated for 4 hrs followed by IGF1 stimulation and measured after 10 min by […] relative to control; type: functional; details: 4.167 h, time 250 min
Summary of the method: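 Female nu/nu CD-1 mice, three per group, bearing ~500 mm3 tumors, given one oral dose of compound or vehicle. At 4 h, 10 µg hIGF-I i.v. via tail vein; saline controls. Tumor and blood taken 10 min later. Tumor lysates in RIPA captured on anti-IGF-IR plates and probed with europium anti-phosphotyrosine. Phospho/total IGF-IR expressed as % of ligand-stimulated control. Blood levels by LC-MS/MS.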

TGF-beta receptor type-1 = TGF-beta receptor type-1 (Homo sapiens, UniProt P36897); test: Inhibition of ALK5 (unknown origin)
[4] = biological target: Mitogen-activated protein kinase kinase kinase 5 (Homo sapiens, UniProt Q99683); test: Inhibition of ASK1 (unknown origin)
[5] = Inhibition of CDK2/CyclinA (unknown origin); set-up: species or system Homo sapiens
[6] = biological target: Inhibitor of nuclear factor kappa-B kinase subunit alpha (Homo sapiens, UniProt O15111); test: Inhibition of IKK1 (unknown origin)
Inhibitor of nuclear factor kappa-B kinase subunit alpha, sequence (O15111 whole entry): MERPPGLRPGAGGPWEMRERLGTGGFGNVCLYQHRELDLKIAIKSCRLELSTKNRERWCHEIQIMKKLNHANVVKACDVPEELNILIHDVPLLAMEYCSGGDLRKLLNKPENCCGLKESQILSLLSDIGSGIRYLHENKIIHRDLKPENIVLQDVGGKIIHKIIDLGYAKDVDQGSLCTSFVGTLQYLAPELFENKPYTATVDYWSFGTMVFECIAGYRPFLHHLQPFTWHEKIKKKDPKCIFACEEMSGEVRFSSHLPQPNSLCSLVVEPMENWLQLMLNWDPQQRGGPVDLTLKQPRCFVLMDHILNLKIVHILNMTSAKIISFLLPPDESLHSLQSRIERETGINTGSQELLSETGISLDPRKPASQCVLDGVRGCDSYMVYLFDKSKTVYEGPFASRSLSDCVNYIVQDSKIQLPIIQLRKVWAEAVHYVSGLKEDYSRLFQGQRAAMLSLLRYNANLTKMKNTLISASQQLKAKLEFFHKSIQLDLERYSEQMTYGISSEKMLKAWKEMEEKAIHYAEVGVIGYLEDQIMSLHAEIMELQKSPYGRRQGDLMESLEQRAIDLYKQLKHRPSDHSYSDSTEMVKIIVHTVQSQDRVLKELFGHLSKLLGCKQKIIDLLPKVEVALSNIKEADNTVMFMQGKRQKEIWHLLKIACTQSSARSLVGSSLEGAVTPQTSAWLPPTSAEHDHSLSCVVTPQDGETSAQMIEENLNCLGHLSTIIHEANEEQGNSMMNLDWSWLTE

[7] = biological target: MAP kinase-activated protein kinase 2 (Homo sapiens, UniProt P49137); test: Inhibition of MAPKAPK2 (unknown origin)
MAP kinase-activated protein kinase 2, sequence (P49137 whole entry, canonical isoform): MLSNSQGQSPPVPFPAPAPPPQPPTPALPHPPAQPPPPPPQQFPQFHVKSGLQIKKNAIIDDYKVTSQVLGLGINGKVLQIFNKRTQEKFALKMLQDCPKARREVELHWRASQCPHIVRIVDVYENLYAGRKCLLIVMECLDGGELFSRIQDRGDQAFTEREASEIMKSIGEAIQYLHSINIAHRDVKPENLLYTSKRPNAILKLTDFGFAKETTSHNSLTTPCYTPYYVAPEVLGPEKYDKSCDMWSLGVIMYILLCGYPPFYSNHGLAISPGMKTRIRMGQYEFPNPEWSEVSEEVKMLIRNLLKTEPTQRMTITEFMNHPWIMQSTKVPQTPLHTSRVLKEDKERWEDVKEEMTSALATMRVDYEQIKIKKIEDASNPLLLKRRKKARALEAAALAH

[8] = biological target: Phosphatidylinositol 4,5-bisphosphate 3-kinase catalytic subunit gamma isoform (Homo sapiens, UniProt P48736); test: Inhibition of PI3Kgamma (unknown origin)
[9] = biological target: Proto-oncogene tyrosine-protein kinase Src (Homo sapiens, UniProt P12931); test: Inhibition of SRC1 (unknown origin)
Proto-oncogene tyrosine-protein kinase Src, sequence (P12931 2-536 limits assumed): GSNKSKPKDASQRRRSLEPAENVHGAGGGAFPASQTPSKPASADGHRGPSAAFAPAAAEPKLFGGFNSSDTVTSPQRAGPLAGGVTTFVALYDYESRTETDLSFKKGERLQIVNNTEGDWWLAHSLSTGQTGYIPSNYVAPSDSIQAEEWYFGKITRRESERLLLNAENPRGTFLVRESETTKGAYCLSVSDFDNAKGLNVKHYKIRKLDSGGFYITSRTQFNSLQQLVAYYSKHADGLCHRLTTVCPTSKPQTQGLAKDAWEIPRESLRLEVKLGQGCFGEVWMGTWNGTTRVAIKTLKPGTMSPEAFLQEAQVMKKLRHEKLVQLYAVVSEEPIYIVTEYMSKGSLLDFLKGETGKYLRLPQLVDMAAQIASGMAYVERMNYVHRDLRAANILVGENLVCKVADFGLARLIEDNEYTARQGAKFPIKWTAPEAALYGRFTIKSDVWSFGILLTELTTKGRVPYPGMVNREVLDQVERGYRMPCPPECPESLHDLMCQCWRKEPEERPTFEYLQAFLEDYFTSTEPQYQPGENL

[10] = biological target: Calcium/calmodulin-dependent protein kinase type IV (Homo sapiens) (UniProt Q16566); test: Inhibition of C-terminal His6-tagged recombinant full length human CaMKIV expressed in baculovirus infected Sf21 cells at 0.3 uM by filter binding assay relative to control
Calcium/calmodulin-dependent protein kinase type IV (Homo sapiens), sequence (Q16566 whole entry): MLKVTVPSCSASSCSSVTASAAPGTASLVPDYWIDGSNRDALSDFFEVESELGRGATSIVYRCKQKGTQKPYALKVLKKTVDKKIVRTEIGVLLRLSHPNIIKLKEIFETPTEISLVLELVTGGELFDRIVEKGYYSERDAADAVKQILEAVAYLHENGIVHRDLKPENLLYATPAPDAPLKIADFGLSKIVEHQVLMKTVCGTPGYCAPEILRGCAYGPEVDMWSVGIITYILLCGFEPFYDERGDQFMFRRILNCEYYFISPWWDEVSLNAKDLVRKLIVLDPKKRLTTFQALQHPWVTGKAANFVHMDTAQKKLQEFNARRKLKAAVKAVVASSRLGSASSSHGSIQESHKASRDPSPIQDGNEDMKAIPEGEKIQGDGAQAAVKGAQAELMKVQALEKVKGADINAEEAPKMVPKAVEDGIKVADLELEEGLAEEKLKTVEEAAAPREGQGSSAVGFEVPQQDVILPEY
Summary of the method: (§2)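 KinaseProfiler panel of 233 kinases: radiometric filter-binding activity assays with compound at 0.3 or 3 µmol/L. Read-out is percent inhibition.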

[11] = biological target: Glycogen synthase kinase-3 alpha (Homo sapiens) (UniProt P49840); test: Inhibition of N-terminal His6-tagged recombinant human GSK3alpha (2 to end residues) expressed in Sf21 cells at 0.3 uM by filter binding assay relative to control
Glycogen synthase kinase-3 alpha (Homo sapiens), sequence (P49840 2-483 limits assumed): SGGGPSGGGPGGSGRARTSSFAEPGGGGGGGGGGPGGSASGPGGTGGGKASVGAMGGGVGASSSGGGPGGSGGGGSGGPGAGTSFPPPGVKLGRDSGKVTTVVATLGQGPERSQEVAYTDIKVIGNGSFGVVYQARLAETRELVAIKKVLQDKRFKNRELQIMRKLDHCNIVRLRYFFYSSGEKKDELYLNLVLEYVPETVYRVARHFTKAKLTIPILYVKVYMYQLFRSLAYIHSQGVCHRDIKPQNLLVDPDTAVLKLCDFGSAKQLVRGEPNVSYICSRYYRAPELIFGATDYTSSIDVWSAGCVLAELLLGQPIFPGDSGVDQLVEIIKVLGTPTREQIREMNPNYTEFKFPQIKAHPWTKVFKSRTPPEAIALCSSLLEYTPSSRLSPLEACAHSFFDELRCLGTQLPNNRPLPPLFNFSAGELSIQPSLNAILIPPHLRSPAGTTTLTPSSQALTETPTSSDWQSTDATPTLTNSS

[12] = biological target: Serine/threonine-protein kinase PLK1 (Homo sapiens) (UniProt P53350); test: Inhibition of N-terminal 6His-tagged recombinant human Plk1 expressed in baculovirus infected Sf21 cells at 0.3 uM by filter binding assay relative to control
Summary of the method: (§3)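 Outsourced single-concentration screen in a commercial panel of 233 protein kinases, run as radiometric filter-binding activity assays. Test agent was tested at 0.3 or 3 µmol/L, as given in each line, from a 10 mmol/L DMSO stock. Activity is expressed as percent inhibition relative to control.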

[13] = biological target: Tyrosine-protein kinase Blk (Mus musculus) (UniProt P16277); test: Inhibition of N-terminal His6-tagged recombinant full-length mouse Blk expressed in baculovirus infected Sf21 cells at 3 uM by filter binding assay relative to control; summary of the method: as §3
[14] = biological target: Serine/threonine-protein kinase BRSK1 (Homo sapiens) (UniProt Q8TDC3); test: Inhibition of N-terminal 6His-tagged recombinant human BrSK1 (2 to end residues) expressed in baculovirus infected Sf21 cells at 3 uM by filter binding assay relative to control; summary of the method: as §3
[15] = biological target: Death-associated protein kinase 2 (Homo sapiens) (UniProt Q9UIK4); test: Inhibition of N-terminal GST-tagged recombinant human full length DAPK2 expressed in baculovirus infected Sf21 cells at 3 uM by filter binding assay relative to control; summary of the method: as §3
Death-associated protein kinase 2 (Homo sapiens), sequence (Q9UIK4 whole entry, looked up): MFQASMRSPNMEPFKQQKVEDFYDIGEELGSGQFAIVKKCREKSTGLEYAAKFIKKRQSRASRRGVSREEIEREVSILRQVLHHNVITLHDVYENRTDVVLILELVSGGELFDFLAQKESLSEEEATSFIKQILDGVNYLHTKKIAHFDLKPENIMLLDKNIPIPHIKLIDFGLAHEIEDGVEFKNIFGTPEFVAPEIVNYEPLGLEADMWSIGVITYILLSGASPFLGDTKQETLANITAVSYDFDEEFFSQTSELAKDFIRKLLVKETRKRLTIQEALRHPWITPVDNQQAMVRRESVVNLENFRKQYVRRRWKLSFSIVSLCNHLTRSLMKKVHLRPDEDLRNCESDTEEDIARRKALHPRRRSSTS

[16] = Inhibition of recombinant mouse N-terminal 6His-tagged full length P110alpha/full length mouse […] expressed in baculovirus infected Sf21 cells at 3 uM by filter binding assay relative to control; details: condition cancer
[17] = biological target: Serine/threonine-protein kinase pim-1 (Homo sapiens) (UniProt P11309); test: Inhibition of N-terminal GST-tagged recombinant human full-length Pim-1 expressed in Escherichia coli cells at 3 uM by filter binding assay relative to control; summary of the method: as §3
[18] = biological target: Protein kinase C iota type (Homo sapiens) (UniProt P41743); test: Inhibition of N-terminal His6-tagged recombinant full-length human PKCiota expressed in Sf21 cells at 3 uM by filter binding assay relative to control; summary of the method: as §3
Protein kinase C iota type (Homo sapiens), sequence (P41743 whole entry): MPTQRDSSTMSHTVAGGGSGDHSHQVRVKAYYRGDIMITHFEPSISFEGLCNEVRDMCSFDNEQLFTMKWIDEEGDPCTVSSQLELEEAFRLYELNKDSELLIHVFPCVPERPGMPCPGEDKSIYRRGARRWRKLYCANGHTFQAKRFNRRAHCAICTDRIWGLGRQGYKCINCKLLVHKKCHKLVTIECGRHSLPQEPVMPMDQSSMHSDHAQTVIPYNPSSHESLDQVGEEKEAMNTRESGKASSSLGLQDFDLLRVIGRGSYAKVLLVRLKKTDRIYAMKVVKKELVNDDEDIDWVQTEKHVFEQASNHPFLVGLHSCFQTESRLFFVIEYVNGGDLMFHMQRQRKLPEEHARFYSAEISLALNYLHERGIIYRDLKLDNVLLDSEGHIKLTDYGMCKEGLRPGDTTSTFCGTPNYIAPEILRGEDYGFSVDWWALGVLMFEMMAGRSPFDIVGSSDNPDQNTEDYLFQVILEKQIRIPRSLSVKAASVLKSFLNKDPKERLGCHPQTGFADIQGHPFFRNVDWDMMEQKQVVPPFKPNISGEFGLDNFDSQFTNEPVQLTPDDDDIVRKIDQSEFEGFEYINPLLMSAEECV

[19] = biological target: Serine/threonine-protein kinase TBK1 (Homo sapiens) (UniProt Q9UHD2); test: Inhibition of N-terminal His6-tagged recombinant full-length human TBK1 expressed in baculovirus infected Sf21 cells at 3 uM by filter binding assay relative to control; summary of the method: as §3
[20] = biological target: Testis-specific serine/threonine-protein kinase 1 (Homo sapiens) (UniProt Q9BXA7); test: Inhibition of 6His-tagged recombinant human full length TSSK1 expressed in baculovirus infected Sf21 cells at 3 uM by filter binding assay relative to control; summary of the method: as §2
[21] = biological target: Casein kinase I isoform gamma-3 (Homo sapiens, UniProt Q9Y6M4); test: Inhibition of N-terminal 6His-tagged recombinant human CK1gamma3 (1 to 330 residues) expressed in baculovirus infected Sf21 cells by filter binding assay
[22] = biological target: Fibroblast growth factor receptor 1 (Homo sapiens, UniProt P11362); test: Inhibition of N-terminal GST-tagged recombinant human FGFR1 (456 to 765 residues) expressed in baculovirus infected Sf21 cells by filter binding assay
Fibroblast growth factor receptor 1, sequence (P11362 whole entry, the tested form may be a part): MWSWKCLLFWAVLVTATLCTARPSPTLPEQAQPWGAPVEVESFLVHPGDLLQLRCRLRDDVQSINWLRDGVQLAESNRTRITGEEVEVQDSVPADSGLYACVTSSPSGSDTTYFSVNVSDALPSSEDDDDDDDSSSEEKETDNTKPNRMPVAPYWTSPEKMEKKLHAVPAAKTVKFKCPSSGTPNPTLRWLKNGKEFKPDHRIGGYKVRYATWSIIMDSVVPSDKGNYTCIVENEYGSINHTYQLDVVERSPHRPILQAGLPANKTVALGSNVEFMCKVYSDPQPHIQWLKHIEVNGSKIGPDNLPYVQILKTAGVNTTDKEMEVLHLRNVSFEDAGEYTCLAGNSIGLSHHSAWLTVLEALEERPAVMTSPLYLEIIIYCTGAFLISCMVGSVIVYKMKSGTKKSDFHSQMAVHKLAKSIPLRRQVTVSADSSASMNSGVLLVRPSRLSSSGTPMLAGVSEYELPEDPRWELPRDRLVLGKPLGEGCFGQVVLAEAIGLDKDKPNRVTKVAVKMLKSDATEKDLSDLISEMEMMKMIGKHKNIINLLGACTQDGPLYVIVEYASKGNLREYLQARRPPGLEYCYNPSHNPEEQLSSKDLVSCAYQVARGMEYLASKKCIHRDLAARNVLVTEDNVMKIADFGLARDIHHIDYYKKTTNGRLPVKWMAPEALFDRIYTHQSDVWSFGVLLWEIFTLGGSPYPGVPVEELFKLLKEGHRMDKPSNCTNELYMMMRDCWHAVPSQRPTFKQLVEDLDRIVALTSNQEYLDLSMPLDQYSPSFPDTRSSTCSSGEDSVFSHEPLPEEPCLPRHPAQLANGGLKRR

[23] = biological target: Tyrosine-protein kinase HCK (Homo sapiens, UniProt P08631); test: Inhibition of N-terminal 6His-tagged recombinant human Hck (230 to 497 residues) expressed in baculovirus infected Sf21 cells by filter binding assay
[24] = biological target: 3-phosphoinositide-dependent protein kinase 1 (PDPK1) (Homo sapiens) (UniProt O15530); test: Inhibition of N-terminal His6-tagged recombinant human PDK1 (52 to end residues) expressed in baculovirus infected Sf21 cells at 0.3 uM by filter binding assay relative to control
3-phosphoinositide-dependent protein kinase 1 (PDPK1) (Homo sapiens), sequence (O15530 whole entry, looked up): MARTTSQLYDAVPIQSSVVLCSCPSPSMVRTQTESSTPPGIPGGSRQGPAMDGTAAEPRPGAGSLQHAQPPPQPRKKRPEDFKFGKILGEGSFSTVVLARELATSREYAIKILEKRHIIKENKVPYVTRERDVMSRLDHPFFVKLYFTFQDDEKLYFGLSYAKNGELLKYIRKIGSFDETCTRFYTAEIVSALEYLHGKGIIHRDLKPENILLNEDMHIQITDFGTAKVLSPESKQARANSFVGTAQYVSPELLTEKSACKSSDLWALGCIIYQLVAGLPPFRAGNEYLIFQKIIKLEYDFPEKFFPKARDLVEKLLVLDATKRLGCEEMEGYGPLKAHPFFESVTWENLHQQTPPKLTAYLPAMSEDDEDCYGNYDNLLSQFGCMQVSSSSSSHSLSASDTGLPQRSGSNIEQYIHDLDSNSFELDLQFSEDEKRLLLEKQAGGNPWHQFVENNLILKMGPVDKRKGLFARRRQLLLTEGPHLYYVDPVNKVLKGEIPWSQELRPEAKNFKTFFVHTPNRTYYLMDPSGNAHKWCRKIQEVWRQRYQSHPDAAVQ

## CCc1cc(Nc2nccc(-c3c(-c4ccc(OC)c(C(=O)Nc5c(F)cccc5F)c4)nc4ccccn34)n2)c(OC)cc1N1CCC(N2CCN(S(C)(=O)=O)CC2)CC1
NCI-H929
  IC50: 0.081 µM
MOLP-8
  IC50: 0.096 µM
KMS-12-BM
  IC50: 0.113 µM
[1]
  IC50 at 72 h: > 20 µM
[2]
  Activity: 11%
[3]
  inhibition in vivo at 3 mg/kg: 75%
TGF-beta receptor type-1
  IC50: > 10 µM
[4]
  IC50: > 25 µM
[5]
  IC50: > 10 µM
[6]
  IC50: 13 µM
[7]
  IC50: > 25 µM
[8]
  IC50: > 10 µM
[9]
  IC50: > 10 µM
[10]
  inhibition: 11%
[11]
  inhibition: -10%
[12]
  inhibition: -8%
[13]
  inhibition: 22%
[14]
  inhibition: 24%
[15]
  inhibition: 4%
[16]
  inhibition at 3 µM: 0%
[17]
  inhibition: 25%
[18]
  inhibition: 0%
[19]
  inhibition: 22%
[20]
  inhibition: 11%
[21]
  IC50: > 10 µM
[22]
  IC50: 1.88 µM
[23]
  IC50: 0.275 µM
[24]
  inhibition: 1%
